Measurements collected from several papers.
Lines come from different studies, so protocols differ.
pH: 7.4

Cn1cc2c(C(=O)O)ccc(NS(=O)(=O)c3ccc(Cl)c(Cl)c3)c2n1
logD (shake flask; aqueous buffer): 0.5

c1cc(-c2ccc3ncnc(Nc4ncco4)c3c2)nc(N2CCOCC2)n1
logD (shake flask; aqueous buffer): 3.4

N[C@@H](COCC(=O)N1CCC[C@H](C(=O)NCc2nc(-c3ccc(C(F)(F)F)cc3)cs2)C1)c1ccccc1
logD (shake flask; aqueous buffer): 3

CN(c1ncco1)c1ncnc2ccc(-c3cccc(N4CCOCC4)c3)cc12
logD (shake flask; aqueous buffer): 2.1

C=CC(=O)N1CC2(CCN(c3nc4c(c(-c5cc(O)cc6ccccc56)c3C)COC(C)(C)C4)C2)C1
logD: 4.3

Cn1cc2c(C(=O)O)ccc(NS(=O)(=O)c3ccc(OCC4CCC4)c(Cl)c3)c2n1
logD (shake flask; aqueous buffer): 2

CNS(=O)(=O)c1ccc(Nc2ncc3cc(Cl)c(=O)n(C4CCCC4)c3n2)c(C)c1
logD (shake flask; aqueous buffer; 1 h): 3.8

C=CC(=O)N1CC2(CCN(c3nc4c(c(-c5cc(O)cc6ccccc56)c3Cl)COC(C)(C)C4)C2)C1
logD: 4.9

Clc1cccc(Nc2ncnc3ccc(-c4cccc(N5CCOCC5)c4)cc23)c1
logD (shake flask; aqueous buffer): 5.3

CNS(=O)(=O)c1ccc(Nc2ncc(C(F)(F)F)c([C@H]3CC[C@](C)(O)CC3)n2)c(C)c1
logD (shake flask; aqueous buffer; 1 h): 3.6

CC(C)NCCOCC(=O)N1CCC[C@H](C(=O)NCc2nc(-c3ccc(C(F)(F)F)cc3)cs2)C1
logD (shake flask; aqueous buffer): 1.5

C=CC(=O)N1CC2(CCN(c3nc4c(c(-c5cc(O)cc6ccccc56)c3C#N)COC(C)(C)C4)C2)C1
logD: 4.3

COc1cnc(Nc2cnnc3ccc(-c4ccc(N5CCN(C)CC5)cc4)cc23)nc1
logD (shake flask; aqueous buffer): 3.2

C=C1C[C@@]23CC[C@H]4[C@@](C)(CCC[C@@]4(C)C(=O)O[C@@H]4O[C@H](CO)[C@@H](O)[C@H](O)[C@H]4O)[C@@H]2CC[C@]1(O[C@@H]1O[C@H](CO)[C@@H](O)[C@H](O)[C@H]1O[C@@H]1O[C@H](CO)[C@@H](O)[C@H](O)[C@H]1O)C3
logD (shake flask; aqueous buffer): -1.51

N#Cc1ccc(-c2csc(CNC(=O)[C@H]3CCCN(C(=O)COCCF)C3)n2)cc1
logD (shake flask; aqueous buffer): 1.6

C=CC(=O)N1CC2(CCN(c3nc4c(c(-c5c(C)ccc6[nH]ncc56)c3C#N)COC(C)(C)C4)C2)C1
logD: 2.8

c1cc(-c2ccc3ncnc(Nc4ncco4)c3c2)cc(N2CC3(COC3)C2)c1
logD (shake flask; aqueous buffer): > 4

N=C(CC(O)c1cc2c(F)cc(F)cc2c2cc(C(F)(F)F)ccc12)Nc1ccc(Br)cc1 (centres unmarked)
logD: 5.37

C[C@H](O)c1cnc(NS(=O)(=O)c2ccc(Cl)c(Cl)c2)nc1
logD (shake flask; aqueous buffer): 0.5

C=C1C[C@@]23CC[C@H]4[C@@](C)(CCC[C@@]4(C)C(=O)O[C@@H]4O[C@H](CO)[C@@H](O)[C@H](O)[C@H]4O)[C@@H]2CC[C@]1(O[C@@H]1O[C@H](CO)[C@@H](O)[C@H](O)[C@H]1O)C3
logD (shake flask; aqueous buffer): -1.45

N#Cc1ccc(-c2csc(CNC(=O)[C@H]3CCCN(C(=O)CCN)C3)n2)cc1
logD (shake flask; aqueous buffer): -0.69

C[C@H]1CN(c2cccc(-c3ccc4ncnc(Nc5ncco5)c4c3)c2)CCO1
logD (shake flask; aqueous buffer): > 4.3

O=C(O)c1ccc(NS(=O)(=O)c2ccc(Cl)c(Cl)c2)cc1F
logD (shake flask; aqueous buffer): -0.2

C[C@@H]1CN(c2cccc(-c3ccc4ncnc(Nc5ncco5)c4c3)c2)C[C@H](C)O1
logD (shake flask; aqueous buffer): > 3.6

Cc1ccc(Nc2cnnc3ccc(-c4ccc(N5CCCN(C)CC5)cc4)cc23)cn1
logD (shake flask; aqueous buffer): 3.3

CN1CCC(Nc2ncnc3ccc(-c4cccc(N5CCOCC5)c4)cc23)CC1
logD (shake flask; aqueous buffer): 2.5

CCOCC(=O)N1CCC[C@H](C(=O)NCc2nc(-c3ccc(C)nc3)cs2)C1
logD (shake flask; aqueous buffer): 1.4

CCN(CC)c1ccc(C=NNC(=O)c2ccccn2)c(O)c1
logD (shake flask; aqueous buffer; 24 h): 3.48

c1cc(-c2ccc3ncnc(Nc4ncco4)c3c2)nc(N2C[C@H]3C[C@@H]2CO3)n1
logD (shake flask; aqueous buffer): 3.1
